Source: ChEMBL document CHEMBL1124866, “Synthesis and activity of NAcSerAspLysPro analogues on cellular interactions between T-cell and erythrocytes in rosette formation” (1990)
Calls of active or inactive are those of the source. No cut-off for these calls is given here. Square brackets hold non-standard residues; d marks the D form. Peptide text beside a SMILES is read from it. Orn = NCCC[C@H](N)C(=O)O

Experiments:
[1] = test system: Jurkat; assay: Activity on rosetting of jurkat T-cells with SRBC at the concentration of 10e-6 M; Not significant; assay type: functional, cell-based; conditions: Homo sapiens
[2] = test system: Jurkat; assay: Activity on rosetting of jurkat T-cells with SRBC at the concentration of 10e-5 M; Not significant; assay type: functional, cell-based; conditions: Homo sapiens
[3] = test system: Jurkat; assay: (§1) Activity on rosetting of jurkat T-cells with SRBC at the concentration of 10e-10 M; assay type: functional, Homo sapiens
[4] = test system: Jurkat; assay: (§2) Activity on rosetting of jurkat T-cells with SRBC at the concentration of 10e-8 M; assay type: functional, Homo sapiens
[5] = test system: Jurkat; assay: Activity on rosetting of jurkat T-cells with SRBC at the concentration of 10e-3 M; Not significant; assay type: functional, cell-based; conditions: Homo sapiens
[6] = test system: Jurkat; assay: (§3) Activity on rosetting of jurkat T-cells with SRBC at the concentration of 10e-7 M; assay type: functional, Homo sapiens
[7] = test system: Jurkat; assay: Activity on rosetting of jurkat T-cells with SRBC at the concentration of 10e-9 M; Not significant; assay type: functional, cell-based; conditions: Homo sapiens, at 0.001 µM
In short: (§4)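 Jurkat T lymphoma cells kept in RPMI 1640 with 10% heat-inactivated FCS, washed three times before use; SRBC washed three times. Jurkat cells (2 × 10^6 cells/mL, 2.10⁵ cells) preincubated with peptide in RPMI for 10 min at 4 °C. SRBC (2 × 10^8 cells/mL) added, centrifuged 5 min at 200g, held overnight at 4 °C. Rosettes (three erythrocytes per lymphocyte) counted blind by hemocytometer; three experiments in quadruplicate; % inhibition.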

[8] = test system: Jurkat; assay: (§5) Activity on rosetting of jurkat T-cells with SRBC at the concentration of 10e-5 M; assay type: functional, Homo sapiens
[9] = test system: Jurkat; assay: Activity on rosetting of jurkat T-cells with SRBC at the concentration of 0 M; assay type: functional, Homo sapiens
[10] = test system: Jurkat; assay: Activity on rosetting of jurkat T-cells with SRBC at the concentration of 10e-7 M; Not significant; assay type: functional, cell-based; conditions: Homo sapiens, at 0.1 µM; in short: as §4
[11] = test system: Jurkat; assay: Activity on rosetting of jurkat T-cells with SRBC at the concentration of 10e-8 M; Not significant; assay type: functional, cell-based; conditions: Homo sapiens, at 0.01 µM; in short: as §4
[12] = test system: Jurkat; assay: Activity on rosetting of jurkat T-cells with SRBC at the concentration of 10e-11 M; Not significant; assay type: functional, cell-based; conditions: Homo sapiens, at 10 pM; in short: as §4
[13] = test system: Jurkat; assay: Activity on rosetting of jurkat T-cells with SRBC at the concentration of 10e-10 M; Not significant; assay type: functional, cell-based; conditions: Homo sapiens, at 0.0001 µM; in short: as §4
[14] = test system: Jurkat; assay: Activity on rosetting of jurkat T-cells with SRBC at the concentration of 10e-4 M; Not significant; assay type: functional, cell-based; conditions: Homo sapiens
[15] = test system: Jurkat; assay: (§6) Activity on rosetting of jurkat T-cells with SRBC at the concentration of 10e-6 M; assay type: functional, Homo sapiens
[16] = test system: Jurkat; assay: (§7) Activity on rosetting of jurkat T-cells with SRBC at the concentration of 10e-11 M; assay type: functional, Homo sapiens
[17] = test system: Jurkat; assay: (§8) Activity on rosetting of jurkat T-cells with SRBC at the concentration of 10e-9 M; assay type: functional, Homo sapiens
[18] = test system: Jurkat; assay: (§9) Activity on rosetting of jurkat T-cells with SRBC at the concentration of 10e-4 M; assay type: functional, Homo sapiens
[19] = test system: Jurkat; assay: (§10) Activity on rosetting of jurkat T-cells with SRBC at the concentration of 10e-3 M; assay type: functional, Homo sapiens
[20] = test system: Jurkat; assay: as §5; assay type: functional; conditions: Homo sapiens
[21] = test system: Jurkat; assay: as §6; assay type: functional; conditions: Homo sapiens
[22] = test system: Jurkat; assay: as §9; assay type: functional; conditions: Homo sapiens
[23] = test system: Jurkat; assay: Activity on rosetting of jurkat T-cells with SRBC at the concentration of 10e-12 M; Not significant; assay type: functional, cell-based; conditions: Homo sapiens
[24] = test system: Jurkat; assay: as §1; assay type: functional; conditions: Homo sapiens
[25] = test system: Jurkat; assay: as §3; assay type: functional; conditions: Homo sapiens
[26] = test system: Jurkat; assay: Activity on rosetting of jurkat T-cells with SRBC at the concentration of 10e-14 M; assay type: functional, Homo sapiens
[27] = test system: Jurkat; assay: Activity on rosetting of jurkat T-cells with SRBC at the concentration of 10e-12 M; assay type: functional, Homo sapiens
[28] = test system: Jurkat; assay: Activity on rosetting of jurkat T-cells with SRBC at the concentration of 10e-13 M; assay type: functional, Homo sapiens
[29] = test system: Jurkat; assay: Activity on rosetting of jurkat T-cells with SRBC at the concentration of 10e-15 M; Not significant; assay type: functional, cell-based; conditions: Homo sapiens
[30] = test system: Jurkat; assay: Activity on rosetting of jurkat T-cells with SRBC at the concentration of 10e-14 M; Not significant; assay type: functional, cell-based; conditions: Homo sapiens
[31] = test system: Jurkat; assay: Activity on rosetting of jurkat T-cells with SRBC at the concentration of 10e-13 M; Not significant; assay type: functional, cell-based; conditions: Homo sapiens
[32] = test system: Jurkat; assay: as §7; assay type: functional; conditions: Homo sapiens
[33] = test system: Jurkat; assay: as §2; assay type: functional; conditions: Homo sapiens
[34] = test system: Jurkat; assay: Activity on rosetting of jurkat T-cells with SRBC at the concentration of 10e-15 M; assay type: functional, Homo sapiens
[35] = test system: Jurkat; assay: as §10; assay type: functional; conditions: Homo sapiens
[36] = test system: Jurkat; assay: as §8; assay type: functional; conditions: Homo sapiens

Row | Compound | inhibition [1] | inhibition [2] | No. of rosettes/100 Jurkat T cells [3] | No. of rosettes/100 Jurkat T cells [4] | No. of rosettes/100 Jurkat T cells [6] | inhibition [7] | No. of rosettes/100 Jurkat T cells [8] | No. of rosettes/100 Jurkat T cells [9] | inhibition [10] | inhibition [11] | inhibition [12] | inhibition [13] | inhibition [14] | No. of rosettes/100 Jurkat T cells [15] | No. of rosettes/100 Jurkat T cells [16] | No. of rosettes/100 Jurkat T cells [17] | No. of rosettes/100 Jurkat T cells [18] | inhibition at 10 µM [20] [%] | inhibition at 1 µM [21] [%] | inhibition at 100 µM [22] [%] | other results
1 | CC(=O)N[C@@H](CO)C(=O)N[C@H](CC(=O)O)C(=O)N[C@@H](CCCCN)C(=O)N1CCC[C@H]1C(=O)O | inactive | inactive | 43 | 47 | 47 | inactive | 49 | 51 | inactive | inactive | inactive | inactive | inactive | 42 | 57 | 51 | 48 |  |  |  | inhibition [5]: inactive; No. of rosettes/100 Jurkat T cells [19]: 48
2 | CC(=O)N[C@@H](C)C(=O)N[C@@H](CC(=O)O)C(=O)N[C@@H](CCCCN)C(=O)N1CCC[C@H]1C(=O)O (Ac-ADKP-OH) | inactive | inactive | 56 | 63 | 59 | inactive | 57 | 60 | inactive | inactive | inactive | inactive | inactive | 59 | 56 | 64 | 54 |  |  |  | 
3 | CC(=O)N[C@@H](CO)C(=O)N[C@@H](CC(=O)O)C(=O)N[C@@H](CCCN)C(=O)N1CCC[C@H]1C(=O)O (Ac-SD[Orn]P-OH) | inactive | inactive |  |  |  |  | 52 | 58 |  |  |  |  | inactive | 52 |  |  | 54 |  |  |  | 
4 | CC(=O)N[C@@H](CO)C(=O)N[C@@H](CCC(=O)O)C(=O)N[C@@H](CCCCN)C(=O)N1CCC[C@H]1C(=O)O (Ac-SEKP-OH) |  |  | 46 | 42 | 41 | inactive | 29 | 47 | inactive | inactive | inactive | inactive |  | 35 | 45 | 43 |  | 37 | 25 |  | 
5 | CC(=O)N[C@@H](CO)C(=O)N[C@@H](CC(=O)O)C(=O)O (Ac-Ser-Asp-OH) |  |  | 57 | 54 | 52 | inactive | 39 | 56 | inactive | inactive | inactive | inactive |  | 46 | 58 | 51 | 39 | 30 | 18 | 30 | 
6 | NCCCC[C@H](NC(=O)[C@@H](N)CC(=O)O)C(=O)O (H-Asp-Lys-OH) |  | inactive |  | 58 |  |  | 56 | 56 |  | inactive |  |  | inactive |  |  |  | 53 |  |  |  | 
7 | NCCCC[C@H](NC(=O)[C@@H](N)CC(=O)O)C(=O)N1CCC[C@H]1C(=O)O (H-Asp-Lys-Pro-OH) |  | inactive |  |  |  |  | 57 | 54 |  |  |  |  | inactive |  |  |  | 55 |  |  |  | 
8 | NCCCC[C@H](NC(=O)[C@H](CC(=O)O)NC(=O)[C@@H](N)CO)C(=O)N1CCC[C@H]1C(=O)O (H-SDKP-OH) |  |  | 55 | 56 | 54 |  | 49 | 63 |  |  |  |  |  | 50 | 55 |  | 47 | 22 | 20 | 25 | inhibition [23]: inactive; inhibition at 0.0001 µM [24]: 13%; inhibition at 0.1 µM [25]: 14%; No. of rosettes/100 Jurkat T cells [26]: 61; No. of rosettes/100 Jurkat T cells [27]: 59; No. of rosettes/100 Jurkat T cells [28]: 58; inhibition [29]: inactive; inhibition [30]: inactive; inhibition [31]: inactive; inhibition at 10 pM [32]: 13%; inhibition at 0.01 µM [33]: 11%; No. of rosettes/100 Jurkat T cells [34]: 60
9 | N[C@@H](CO)C(=O)N[C@@H](CC(=O)O)C(=O)O (H-Ser-Asp-OH) | inactive | inactive |  | 55 | 58 | inactive | 55 | 51 | inactive | inactive |  |  |  | 55 |  | 64 | 46 |  |  | 31 | 
10 | CC(=O)N[C@@H](CO)C(=O)N[C@@H](CC(=O)O)C(=O)N[C@@H](CCCCN)C(=O)N1CCC[C@H]1C(=O)O (stereo in doubt; form 1) |  |  |  |  |  |  |  |  |  |  | inactive | inactive |  |  |  |  |  |  |  |  | 
11 | CC(=O)N[C@@H](CO)C(=O)N[C@@H](CC(=O)O)C(=O)N[C@@H](CCCCN)C(=O)N1CCC[C@H]1C(=O)O (stereo in doubt; form 1) [GORALATIDE] |  |  | 63 | 41 | 40 |  | 32 | 62 |  |  |  |  |  | 37 | 58 | 48 | 33 | 48 | 40 | 48 | inhibition at 0.1 µM [25]: 35%; inhibition at 1000 µM [35]: 48%; inhibition at 0.01 µM [33]: 34%; inhibition at 0.001 µM [36]: 21%; No. of rosettes/100 Jurkat T cells [19]: 32
12 | CC(=O)N[C@@H](CO)C(=O)N[C@@H](CC(=O)O)C(=O)N[C@@H](CCCCN)C(=O)N1CCC[C@H]1C(=O)O (stereo in doubt; form 2) | inactive | inactive |  |  |  |  |  |  | inactive | inactive |  | inactive | inactive |  |  |  |  |  |  |  | 
13 | CC(=O)N[C@@H](CO)C(=O)N[C@@H](CC(=O)O)C(=O)N[C@@H](CCCCN)C(=O)N1CCC[C@H]1C(=O)O (stereo in doubt; form 2) [GORALATIDE] |  |  | 83 | 83 | 83 |  | 78 | 82 |  |  |  |  |  | 76 |  |  | 80 |  |  |  | 
